Laboratory results published in ChEMBL document CHEMBL1255434, “Heat stress cognate 70 host protein as a potential drug target against drug resistance in hepatitis B virus” (Antimicrob Agents Chemother, 2010).
Calls of active or inactive are those of the source. The rule behind the calls is not given here.

Assays:
Hepatitis B virus [1] = test: Antiviral activity against Hepatitis B virus infected in human HepG2(2.2.15) cells assessed as decrease in intracellular viral DNA level at 2.16 uM after 72 hrs by RT-PCR analysis; type: functional, organism-based
Procedure, shortened: (§1)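 HepG2.2.15 cells (HBV genome-transfected, MEM + 10% FBS) treated 72 h with drug alone or in two-drug combination. Entecavir 0.6 μg/ml (2.16 μM), adefovir 3 μg/ml (5.9 μM), lamivudine 3 μg/ml (13 μM), oxymatrine 30 μg/ml (113 μM). Intracellular HBV DNA by SYBR Green real-time PCR, relative to untreated. Experiment repeated twice; means and SD, Student's t test.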

Hepatitis B virus [2] = test: Antiviral activity against Hepatitis B virus infected in human HepG2(2.2.15) cells assessed as decrease in intracellular viral DNA level at 13 uM after 72 hrs by RT-PCR analysis; type: functional, organism-based; procedure, shortened: as §1
[3] = Decrease in HscA70-mRNA expression in Hepatitis B virus infected in human HepG2(2.2.15) cells at 13 uM after 24-36 hrs by RT-PCR analysis; type: functional, cell-based

For C=C1[C@H](CO)[C@@H](O)C[C@@H]1n1cnc2c(=O)[nH]c(N)nc21, the Activity (Hepatitis B virus [1]) was “Active”.
For Nc1ccn([C@@H]2CS[C@H](CO)O2)c(=O)n1, the Activity (Hepatitis B virus [2]) was “Active” and the Activity [3] was “inactive”.
